# Laboratory results published in ChEMBL document CHEMBL1145963, “Identification, synthesis, and activity of novel blockers of the voltage-gated potassium channel Kv1.5” (J Med Chem, 2003).
# Where “and” joins values, the source holds several entries; their conditions need not be identical. Equal entries are not always repeated.
# Experiments:
# [1] = biological target: T1, Potassium voltage-gated channel subfamily A member 5 (Homo sapiens, UniProt P22460); test: Inhibition of human voltage-gated potassium channel subunit Kv1.5 expressed in Xenopus oocytes; type: cell-based, Oocyte
# How it was run: (§1)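 Compounds came from a 10 mM DMSO stock diluted into ND96. Read-out was percent inhibition of the compound-free control current. For IC50, 3–4 concentrations were each tested at least twice and fitted with a variable-slope Hill equation.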
# [2] = biological target: T1, Potassium voltage-gated channel subfamily A member 5; test: Inhibition of human voltage-gated potassium channel subunit Kv1.5 expressed in Xenopus oocytes at 10 uM; type: cell-based; conditions: Oocyte
# How it was run: as §1, with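 “Human Kv1.5 cRNA (0.2–0.5 ng) was injected into Xenopus oocytes kept at 18 °C. […] Compounds” for “Compounds”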
# [3] = biological target: hERG (KCNH2) (Homo sapiens, UniProt Q12809); test: Inhibition of human Potassium channel HERG expressed in Xenopus oocytes at 10 uM; type: cell-based, Oocyte; conditions: Xenopus oocytes expressing human hERG
# [4] = biological target: Potassium voltage-gated channel subfamily A member 3 (Homo sapiens, UniProt P22001); test: Inhibition of human voltage-gated potassium channel subunit Kv1.3 expressed in Xenopus oocytes; type: cell-based, Oocyte
# How it was run: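 Kv1.3 was expressed in Xenopus oocytes and recorded by two-microelectrode voltage clamp, handled like the Kv1.5 assay. Compounds were diluted from a 10 mM DMSO stock into ND96 superfusate. Percent inhibition of the control current at 3–4 concentrations was fitted with a variable-slope dose–response equation to give IC50.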
# T1 sequence (P22460 whole entry): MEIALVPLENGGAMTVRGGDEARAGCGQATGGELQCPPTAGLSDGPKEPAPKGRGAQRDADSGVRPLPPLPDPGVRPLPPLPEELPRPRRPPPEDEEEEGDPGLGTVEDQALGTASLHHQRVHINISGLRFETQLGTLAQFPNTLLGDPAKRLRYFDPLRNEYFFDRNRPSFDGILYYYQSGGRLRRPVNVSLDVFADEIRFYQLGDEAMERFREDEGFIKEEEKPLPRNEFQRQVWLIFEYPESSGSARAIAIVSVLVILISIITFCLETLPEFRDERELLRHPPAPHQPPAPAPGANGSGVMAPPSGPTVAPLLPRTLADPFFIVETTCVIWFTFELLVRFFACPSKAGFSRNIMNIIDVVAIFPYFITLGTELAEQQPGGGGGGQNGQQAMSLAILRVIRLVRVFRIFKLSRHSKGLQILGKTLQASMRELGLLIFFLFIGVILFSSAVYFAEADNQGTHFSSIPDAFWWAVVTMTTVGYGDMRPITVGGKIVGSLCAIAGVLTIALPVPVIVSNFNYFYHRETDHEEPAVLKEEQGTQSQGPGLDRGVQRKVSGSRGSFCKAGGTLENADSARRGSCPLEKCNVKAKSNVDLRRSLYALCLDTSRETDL
# Sequence of Potassium voltage-gated channel subfamily A member 3 (P22001 whole entry): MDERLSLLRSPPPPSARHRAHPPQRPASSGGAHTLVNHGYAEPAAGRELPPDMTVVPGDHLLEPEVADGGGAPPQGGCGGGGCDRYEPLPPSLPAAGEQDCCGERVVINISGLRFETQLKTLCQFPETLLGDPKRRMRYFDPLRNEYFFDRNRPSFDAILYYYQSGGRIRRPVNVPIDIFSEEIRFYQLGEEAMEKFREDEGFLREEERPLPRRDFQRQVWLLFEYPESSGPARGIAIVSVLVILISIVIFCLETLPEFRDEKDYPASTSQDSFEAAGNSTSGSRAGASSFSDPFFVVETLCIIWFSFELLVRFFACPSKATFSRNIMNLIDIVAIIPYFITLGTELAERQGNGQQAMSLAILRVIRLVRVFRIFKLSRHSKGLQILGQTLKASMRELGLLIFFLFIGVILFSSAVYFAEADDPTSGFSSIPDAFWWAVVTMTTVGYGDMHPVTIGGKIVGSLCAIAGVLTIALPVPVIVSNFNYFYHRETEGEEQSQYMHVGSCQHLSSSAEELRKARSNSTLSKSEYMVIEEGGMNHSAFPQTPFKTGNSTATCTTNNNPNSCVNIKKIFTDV
# Sequence of hERG (KCNH2) (Q12809 whole entry): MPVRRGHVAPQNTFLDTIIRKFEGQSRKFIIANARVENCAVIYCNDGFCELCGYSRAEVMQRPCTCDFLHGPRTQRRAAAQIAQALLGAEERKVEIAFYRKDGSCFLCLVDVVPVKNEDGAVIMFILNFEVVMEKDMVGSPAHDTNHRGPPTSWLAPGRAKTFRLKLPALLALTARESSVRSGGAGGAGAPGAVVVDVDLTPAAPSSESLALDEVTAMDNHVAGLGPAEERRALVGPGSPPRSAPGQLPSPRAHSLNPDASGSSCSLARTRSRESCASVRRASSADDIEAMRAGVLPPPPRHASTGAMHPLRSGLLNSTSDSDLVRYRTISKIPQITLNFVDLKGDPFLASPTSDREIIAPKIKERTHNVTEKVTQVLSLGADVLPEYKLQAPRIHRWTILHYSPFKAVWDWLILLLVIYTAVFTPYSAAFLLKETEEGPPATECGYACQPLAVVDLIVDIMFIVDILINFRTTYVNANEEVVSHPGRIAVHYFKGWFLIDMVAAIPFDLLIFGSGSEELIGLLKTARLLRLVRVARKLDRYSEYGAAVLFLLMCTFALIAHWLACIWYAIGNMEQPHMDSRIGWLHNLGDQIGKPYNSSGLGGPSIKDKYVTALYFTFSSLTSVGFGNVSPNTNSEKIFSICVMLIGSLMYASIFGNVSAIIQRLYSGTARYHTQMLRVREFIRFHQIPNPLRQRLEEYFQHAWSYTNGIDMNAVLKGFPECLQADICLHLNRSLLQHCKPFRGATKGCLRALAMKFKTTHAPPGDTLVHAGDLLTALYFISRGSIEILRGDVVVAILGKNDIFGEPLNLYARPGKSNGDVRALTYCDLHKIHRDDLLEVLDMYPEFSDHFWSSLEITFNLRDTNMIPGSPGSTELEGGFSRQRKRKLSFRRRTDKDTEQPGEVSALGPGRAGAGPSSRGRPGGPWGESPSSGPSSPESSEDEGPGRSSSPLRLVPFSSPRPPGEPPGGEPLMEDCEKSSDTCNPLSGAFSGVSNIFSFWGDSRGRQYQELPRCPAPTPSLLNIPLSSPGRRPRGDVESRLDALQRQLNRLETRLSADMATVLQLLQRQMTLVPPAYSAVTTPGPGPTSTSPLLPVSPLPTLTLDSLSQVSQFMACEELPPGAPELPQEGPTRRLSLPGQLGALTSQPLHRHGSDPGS
smiles,measurement,setting,value
CN(C)CC(C)(C)CNC(=O)c1ccccc1-c1ccccc1CNC(=O)OCc1ccccc1,IC50,[1],2200 nM
CC(C)CCNC(=O)c1cccnc1-c1ccccc1CNC(=O)OCc1ccccc1,IC50,[1],7800 nM
CC(C)CCOC(=O)c1ccccc1-c1ccccc1CNC(=O)OCc1ccccc1,inhibition,[2],8%
CC(C)CCNC(=O)c1ccncc1-c1ccccc1CNC(=O)OCc1ccccc1,IC50,[1],12000 nM
COc1ccc(S(=O)(=O)NC(=O)NCc2ccccc2-c2ccccc2C(=O)NCc2ccc(F)cc2F)cc1,inhibition,[2],7%
C[C@@H](CC(=O)NCc1ccccc1-c1ccccc1C(=O)NCCc1ccccn1)c1ccccc1,IC50,[1],1000 nM
CC(C)CCNC(=O)c1ccccc1-c1ccccc1CNCCc1ccccc1,IC50,[1],4000 nM
O=C(NCc1ccccc1-c1ccccc1C(=O)NCCc1ccccn1)OCc1ccccc1,inhibition at 10 µM,[3],7%
same,IC50,[4],2300 nM
C[C@H](OC(=O)NCc1ccccc1-c1ccccc1C(=O)NCCc1ccccn1)c1ccccc1,inhibition at 10 µM,[3],11%
same,IC50,[4],500 nM
Cc1cccc(CNC(=O)OCc2ccccc2)c1-c1c(C)cccc1C(=O)NCCc1ccccn1,IC50,[1],1700 nM
Cc1cccc(CNC(=O)OCc2ccccc2)c1-c1c(C)cccc1C(=O)NCCC(C)C,IC50,[1],1000 nM and 1300 nM
CC(C)CCNC(=O)c1ccccc1-c1ccncc1CNC(=O)OCc1ccccc1,IC50,[1],7000 nM
O=C(NCc1ccccc1-c1ccccc1C(=O)NCc1ccc(F)cc1F)OCc1ccccc1,IC50,[1],1200 nM
O=C(NC1CCCCC1)c1cccc2cccc(NS(=O)(=O)c3ccc(Cl)cc3)c12,IC50,[1],9500 nM
